# Assay outcomes from PubChem.
# Sampled rows, rich in hits. Any-hit rate of the full collection: about 3.7%.
# GASC-1 inh – inhibitors of GASC-1 histone demethylase, primary screen, biochemical, fluorescence, DELFIA europium | Lysine-specific demethylase 4C (Homo sapiens), Q9H3R0 | GST-JMJD2C(1-420) H3K9me3 demethylation | inhibition, % at 2.35 µM | hit rate 0.069% among 330,000 | AID 2099, 2009;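 active = more than half of a compound's replicate wells show inhibition beyond 50%, single wells judged on their own value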;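 also: signal counts dimethyl H3K9 product captured on neutravidin plate; 0% = median of DMSO wells and 100% = 0.3 times that DMSO median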
# SR-BI DiI inh – inhibitors of SR-BI mediated HDL lipid uptake, primary screen, ldlA[mSR-BI] cells, fluorescence, single point. Scavenger receptor class B member 1 (Mus musculus), Q61009. hit rate 0.96% among 320,000. inhibition, % at 12.5 µM. ldlA[mSR-BI] CHO cells, DiI-HDL uptake fluorescence, 3 h. AID 488896, 2010;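 active = mean replicate inhibition of at least 70% and a set share of replicates each scoring 70 or more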;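 also: 0% = median of neutral control wells and 100% = median of positive control wells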
# Target sequence (Q61009 whole entry, looked up): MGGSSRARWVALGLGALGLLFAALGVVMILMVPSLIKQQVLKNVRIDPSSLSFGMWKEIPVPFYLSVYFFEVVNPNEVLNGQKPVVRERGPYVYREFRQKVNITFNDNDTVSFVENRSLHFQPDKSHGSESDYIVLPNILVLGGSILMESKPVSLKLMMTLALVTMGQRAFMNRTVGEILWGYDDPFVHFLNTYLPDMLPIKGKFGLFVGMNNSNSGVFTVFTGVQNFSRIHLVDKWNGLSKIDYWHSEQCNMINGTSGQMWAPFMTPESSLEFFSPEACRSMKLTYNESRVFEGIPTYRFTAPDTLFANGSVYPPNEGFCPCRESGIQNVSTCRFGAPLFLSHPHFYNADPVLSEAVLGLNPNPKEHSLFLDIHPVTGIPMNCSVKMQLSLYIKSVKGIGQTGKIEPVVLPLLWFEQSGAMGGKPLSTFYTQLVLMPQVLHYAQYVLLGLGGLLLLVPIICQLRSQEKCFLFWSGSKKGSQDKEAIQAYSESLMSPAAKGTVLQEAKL
# FXN GAA850 act – FXN promoter activators, primary screen, cell-based, luciferase luminescence, HEK293 lucGAA850; HEK293 lucGAA850 FXN promoter luciferase reporter, 24 h; percent of 10 µM SAHA response; AID 540364, 2011; hit rate 0.56% among 360,000; activation, % at 6 µM;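 active = activation above the average of all compounds screened plus 3 SD, cutoff fixed separately per campaign, cut at about 7.5% in these data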;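 also: 0% = DMSO wells and 100% = 10 µM SAHA wells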
# SR-BI DiI-HDL act – activators of SR-BI mediated DiI-HDL uptake, primary screen, ldlA[mSR-BI] CHO cells, DiI fluorescence; 3 h; 100 = double the neutral-control signal; activation, % at 12.5 µM; hit rate 0.096% among 320,000; AID 504775, 2011;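 active = mean replicate activation of at least 60% and every replicate at or above 60%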;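 also: 0% = median plate neutral-control signal and 100% = twice that signal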
#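 system = CHO ldlA[mSR-BI] cells, LDL receptor-null, SR-BI overexpressing | medium = Ham's F12 with 0.5% BSA, HEPES 25 mM, pH 7.4 | probe or stimulus = DiI-HDL 10 µg/mL | compound dosing = single-point compound dose | incubation = compound exposure 3 h, 37 °C | technique = DiI fluorescence, bottom read | read-out = cell-associated DiI fluorescence as measure of HDL uptake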
# AHR act – AHR activators, primary screen, cell-based, luminescence, luciferase reporter, human | hit rate 2.5% among 320,000 | Aryl hydrocarbon receptor (Homo sapiens), P35869 | activation, % at 5 µM | AHR-responsive luciferase reporter cells; in the data active = activation above about 47%;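 also: 0% = vehicle wells and 100% = reference agonist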
# Numbers without * were called inactive; · = no result shown.
SMILES,GASC-1 inh,SR-BI DiI inh,FXN GAA850 act,SR-BI DiI-HDL act,AHR act
Brc1ccc(-c2nc(-c3cccnc3)no2)o1,-4.4,0.3,1.5,-0.3,63.3*
CC(=O)Nc1cccc(OCCCNC(=O)c2ccc(C(C)(C)C)cc2)c1,6.3,·,3.1,·,47.4*
COc1ccc(NC(=S)/N=C(\N)Nc2nc(C)c3ccc(C)cc3n2)cc1,-1.9,57.0,0.1,-57.0,55.4*
Cc1[nH]c2ccccc2c1/C=N/NC(=O)CNC(=O)Cc1ccccc1,0.7,-11.0,1.6,11.0,40.1
CCOc1ccccc1NC(=O)c1oc2ccccc2c1NC(=O)C1CCCO1 (configuration not stated),-21.6,22.5,-0.1,-22.5,49.2*
CCSc1ccccc1-c1nc(-c2ccncc2)no1,-0.8,40.9,0.0,-40.9,64.8*
Brc1ccc(-c2noc3c2-c2nc(C4CCCCC4)sc2CC3)cc1,-8.8,2.6,-0.1,-2.6,4.2
O=S(=O)(Nc1nc(-c2ccco2)c(-c2ccco2)s1)c1ccc(F)cc1F,·,·,0.5,·,·
COc1ccc(/C(C)=N/NC(=O)c2cc(-c3cccnc3)nc3ccccc23)cc1,23.4,-9.5,1.0,9.5,14.4
O=C(Nc1ccc(Br)cn1)c1ccc2ccccc2c1,6.6,18.8,0.6,-18.7,47.8*
COc1ccc(-c2[nH]n(-c3ccc([N+](=O)[O-])cc3)c(=O)c2C=NCc2ccccc2)cc1,-4.6,87.4*,3.1,-87.4,-0.3
COc1ccc([C@H]2N[C@]3(CCCN(Cc4ccc(F)cc4)C3=O)[C@H]3C(=O)N(Cc4ccccc4)C(=O)[C@@H]23)cc1,·,·,-8.5,·,·
CCOCCN1CCN(c2c(C)c(C)nc3cc(-c4cc(OC)cc(OC)c4)nn23)CC1,6.9,40.0,-1.5,-40.0,0.1
Cc1ccc(C(=O)Oc2oc(-c3ccccc3)nc2C=Nc2ccc(N(C)C)cc2)cc1,1.3,26.8,2.6,-26.8,57.6*
COc1ccc(C(=O)/C=C2\NCC3c4ccccc4CCN3C2=O)cc1 (configuration not stated),-5.5,-7.7,-0.1,7.7,88.8*
COc1ccc2cc(C(=O)N3CCN(c4ccc(F)cc4)CC3)[nH]c2c1,-35.2,15.5,-1.2,-15.5,13.3
COc1ccc(/C=N/n2c(=O)[nH]c3c([nH]c4ccc(Br)cc43)c2=O)cc1CN1CCOCC1,32.2,2.1,-1.3,-2.1,56.3*
CC(=O)c1cccc(NC(=O)c2ccc(-n3cncn3)c3ccoc23)c1,·,·,4.0,·,·
Cc1nn(CC(=O)NCCN2CCOCC2)c(=O)c2cc3sccc3n12,-3.7,-7.3,2.5,7.3,0.8
COc1cccc(C(=O)Nc2ccccc2N2CCCC2)c1,5.8,6.2,-1.5,-6.2,2.2
Cc1nc(-c2ccc(NC(=O)c3ccccc3)cc2)cs1,-4.5,23.1,0.4,-23.1,-7.1
COc1ccccc1NC(=O)c1cc([N+](=O)[O-])ccc1NCCN1C(=O)CCC1=O,12.1,19.5,0.7,-19.5,51.1*
Cc1ccc(C(=O)Nc2cccnc2)cc1S(=O)(=O)N1CCOCC1,10.8,16.6,-0.5,-16.6,36.6
c1cc2c(cc1Nc1nc(-c3ccc4c(c3)OCO4)cs1)OCCO2,3.2,-4.1,-4.4,4.1,25.3
COc1ccccc1CCC(=O)Nc1ccc(OC)c(S(=O)(=O)N2CCCCC2)c1,1.9,17.9,-0.4,·,1.5
SMILES,GASC-1 inh,SR-BI DiI inh,FXN GAA850 act,SR-BI DiI-HDL act,AHR act
COc1ccc(N=Nc2[nH]c3ccc(C)cc3c2O)cc1,-1.8,23.4,3.4,-23.4,68.8*
O=c1[nH]c2ccccc2nc1Cc1ccc([N+](=O)[O-])cc1,9.8,9.3,-1.8,-9.3,7.1
COc1cccc(C(=O)C2CCCN(Cc3c(C)n(C)n(-c4ccccc4)c3=O)C2)c1 (configuration not stated),-6.8,·,1.8,·,5.0
O=C(C[C@H]1C/C=C\C[C@@H](Cc2ccc(F)cc2)C(=O)O[C@H](c2ccccc2)CNC1=O)NCCO,-6.7,1.8,0.9,-1.8,-0.2
Cc1ccc(S(=O)(=O)N2CCOCC2)cc1N/N=C(\C#N)c1nc2ccccc2[nH]1,-16.7,10.4,5.6,-10.4,58.9*
c1ccc2c(c1)oc1c(N3CCOCC3)ncnc12,0.1,-1.4,0.6,1.4,72.6*
C[C@]1(C(=O)NCCCNc2ncc(C(F)(F)F)cc2Cl)C=C[C@@H](Cc2ccccc2)N1C(=O)c1ccccc1,7.9,6.5,0.2,-6.5,2.9
c1ccc(-c2nc(-n3nc4ccccc4n3)nc3ccccc23)cc1,1.3,43.7,-0.8,-43.7,21.9
COc1ccc(N2CCN(C(=O)c3ccc4ccccc4n3)CC2)cc1,-12.7,12.4,2.5,-12.4,16.4
O=C(NCc1ccccc1)c1csc(-c2cccnc2)n1,-5.3,7.5,-3.4,-7.5,66.6*
O=C(/C=C/Nc1cccc(O)c1)c1ccccc1,-0.2,15.4,-3.0,-15.4,0.4
CN(/N=C\c1ccc(O)c(O)c1)c1nc(-c2ccccc2)cc(-c2ccccc2)n1,-7.2,112.0*,4.4,-112.0,46.6
N#C/C(=C\c1ccc([N+](=O)[O-])o1)c1nc2ccccc2[nH]1,4.8,·,·,·,54.6*
Cn1/c(=N/NC(=O)c2ccccc2F)sc2ccccc21,-17.2,0.6,5.5,-0.6,69.9*
COc1ccc(C)c2sc(=NC(=O)c3ccc(C(C)=O)cc3)n(C)c12,2.7,·,6.3,·,22.7
Cc1ccc(N=C2C(=S)N(c3ccc(C)cc3)C(=N)N2/N=C/c2ccc(Cl)cc2)cc1,8.0,65.1,1.2,-65.1,9.8
COc1cc(C(=O)NCCc2c[nH]c3ccccc23)ccc1OCc1c(C)noc1C,-6.3,83.1*,-2.8,-66.3,1.0
Cc1nn(-c2ccc(Cl)cc2)c(=O)c2ccccc12,-4.5,16.5,6.7,-16.5,53.9*
Cc1ccc(CN2CCN(C(=O)c3ccncc3)CC2)cc1,-3.0,-36.4,0.2,36.4,-3.4
CC(=O)c1c(C)[nH]c(C(=O)Nc2cccnc2)c1C,1.6,-3.3,-1.7,3.3,57.1*
CCOc1ccccc1C(=O)NCC(=O)OCCOc1cccc(Cl)c1,-8.5,-4.3,2.6,4.3,-1.0
Cc1cc(/C=C\c2ccccc2)nc2ccccc12,131.2,13.0,5.2,-13.1,61.5*
O=C(Nc1cccc(C(=O)O)c1)Nc1ccc2c(c1)OCO2,3.3,-54.8,3.8,54.8,-5.7
COc1cccc(Nc2nc(-c3sc(N)nc3C)cs2)c1,0.9,52.1,0.2,-52.1,104.8*
Cc1nc(Nc2ccccc2)sc1-c1ccccc1,-5.7,22.7,6.4,-22.7,72.2*
Cc1cc(OCc2ccc(F)cc2)nc(-c2ccccc2O)n1,10.1,78.0*,0.6,-78.0,-2.6
COc1ncnc2c1ncn2CCCNCc1ccccc1,·,·,0.3,·,·
